Test results: ChEMBL document CHEMBL1134651, “Acyl substitution at the ortho position of anilides enhances oral bioavailability of thiophene sulfonamides: TBC3214, an ETA selective endothelin antagonist” (J Med Chem, 2001)

Legend:
[1] = target: Endothelin receptor, ET-A/ET-B (Homo sapiens) (UniProt P24530+P25101); experiment: Relative affinity for human ETA over ETB receptors.; assay type: protein assay
[2] = Oral bioavailability in rat; assay type: ADME, organism-based; settings: in vivo
Endothelin-1 receptor = target: T1, Endothelin-1 receptor (Homo sapiens, UniProt P25101); experiment: Inhibitory concentration was determined against selective Endothelin A receptor
T1 sequence (P25101 whole entry): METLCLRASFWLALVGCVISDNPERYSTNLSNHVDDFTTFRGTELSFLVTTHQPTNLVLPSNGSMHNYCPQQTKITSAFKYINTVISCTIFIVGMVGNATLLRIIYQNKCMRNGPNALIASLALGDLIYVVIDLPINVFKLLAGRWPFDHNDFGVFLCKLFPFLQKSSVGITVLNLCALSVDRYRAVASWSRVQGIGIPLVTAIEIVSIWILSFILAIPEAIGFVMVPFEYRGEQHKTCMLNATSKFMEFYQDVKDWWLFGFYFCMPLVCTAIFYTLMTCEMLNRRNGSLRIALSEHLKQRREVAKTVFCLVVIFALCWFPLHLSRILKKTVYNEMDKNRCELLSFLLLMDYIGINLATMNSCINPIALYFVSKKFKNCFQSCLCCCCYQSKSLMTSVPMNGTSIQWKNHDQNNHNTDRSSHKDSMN

[3] = Oral absorption expressed as peak plasma conc (Cmax) after oral dosing of 50 mg/kg in rat; assay type: ADME, organism-based; set-up: dose 50 mg/kg, route oral
In short: (§1)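 Rats given compound orally at 50 mg/kg. Serial 200 μL blood samples drawn from the tail vein into heparin-coated microhematocrit tubes at selected times. Red cells removed at once by centrifugation; plasma stored at -80 °C, proteins precipitated with acetonitrile, drug measured by HPLC. Absorption reported as peak plasma concentration (Cmax) and AUC extrapolated to infinity.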

[4] = Oral absorption expressed as Area under curve was determined; assay type: ADME; set-up: concentration or dose not given beside the values; in short: as §1
[5] = Oral bioavailability was evaluated in dog.; assay type: ADME, organism-based, Canis lupus familiaris; settings: in vivo
[6] = Half life period in plasma was determined; assay type: ADME, cell-free
[7] = Oral bioavailability was evaluated in cat.; assay type: ADME, organism-based, Felis catus; settings: in vivo

Chain of Endothelin receptor, ET-A/ET-B (Homo sapiens) (P24530 whole entry, looked up, one chain of several): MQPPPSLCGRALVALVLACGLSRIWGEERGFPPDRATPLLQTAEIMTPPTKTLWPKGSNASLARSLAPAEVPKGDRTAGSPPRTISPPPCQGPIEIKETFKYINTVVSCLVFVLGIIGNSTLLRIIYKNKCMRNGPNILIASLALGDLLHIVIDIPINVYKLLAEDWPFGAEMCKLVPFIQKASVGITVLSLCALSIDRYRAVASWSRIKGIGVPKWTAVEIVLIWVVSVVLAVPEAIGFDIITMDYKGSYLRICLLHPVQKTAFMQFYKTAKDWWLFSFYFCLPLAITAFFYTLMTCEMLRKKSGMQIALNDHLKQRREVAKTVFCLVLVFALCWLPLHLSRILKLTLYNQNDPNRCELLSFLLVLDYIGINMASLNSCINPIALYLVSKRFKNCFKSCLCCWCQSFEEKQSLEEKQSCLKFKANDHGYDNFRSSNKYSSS

Selectivity [1]	bioavailability [2] [%]	IC50 (Endothelin-1 receptor) [pM]	Cmax [3] [ng/mL]	AUC [4] [µg·h/mL]	bioavailability [5] [%]	half-life [6] [h]	bioavailability [7] [%]	SMILES
940								Cc1ccc(NC(=O)c2sccc2S(=O)(=O)Nc2onc(C)c2Cl)cc1
12000	8							Cc1noc(NS(=O)(=O)c2ccsc2C(=O)Nc2cc3c(cc2C#N)OCO3)c1Cl
		430	21800	47				CCc1cc(C)cc(C)c1NC(=O)c1sccc1S(=O)(=O)Nc1onc(C)c1Cl
14600		170	13000	45.8				Cc1cc(C)c(NC(=O)c2sccc2S(=O)(=O)Nc2onc(C)c2C)c(C)c1CC#N
300								Cc1noc(NS(=O)(=O)c2ccsc2C(=O)Cc2ccc3c(c2)OCO3)c1Cl
10000	~100							Cc1cc2c(cc1CC(=O)c1sccc1S(=O)(=O)Nc1onc(C)c1C)OCO2
8500		100	53900	171				Cc1cc(C)c(NC(=O)c2sccc2S(=O)(=O)Nc2noc(C)c2Cl)c(C)c1CC#N
7000								Cc1cc2c(cc1CC(=O)c1sccc1S(=O)(=O)Nc1onc(C)c1Cl)OCO2
7000		170	35900	103				Cc1cc(C)c(NC(=O)c2sccc2S(=O)(=O)Nc2onc(C)c2Cl)c(C)c1
32900			42000	59.9				Cc1cc(C)c(NC(=O)c2sccc2S(=O)(=O)Nc2onc(C)c2Cl)c(C)c1CC#N
14000		120	59200	298				Cc1cc(C)c(NC(=O)c2sccc2S(=O)(=O)Nc2onc(C)c2Cl)c(C(=O)C(C)C)c1
3000	27							CC(=O)c1cc2c(cc1NC(=O)c1sccc1S(=O)(=O)Nc1onc(C)c1Cl)OCO2
10900		190	48200	118				Cc1cc(C)c(NC(=O)c2sccc2S(=O)(=O)Nc2onc(C)c2Cl)c(C)c1O
10800		140	2600	15.8				Cc1cc(C)c(CC(=O)c2sccc2S(=O)(=O)Nc2onc(C)c2Cl)c(C)c1O
500								Cc1noc(NS(=O)(=O)c2ccsc2C(=O)Nc2ccc3c(c2)OCO3)c1Br
442000	25	40	57600	272	70	4	42	CC(=O)c1cc(C)cc(C)c1NC(=O)c1sccc1S(=O)(=O)Nc1onc(C)c1Cl
